pEC50, pKi: −log10 of the molar value. The source made the active and inactive calls. The calls are words filed in the database; no cut-off is given here. Starred links: 1 amine or outer side, 2 acyl side, 3 side chain; linkers in the order of their positions; H or OH if unused. Positions of bridges follow the written chain, without caps; N, C: chain ends. Non-standard residues stand in square brackets, D forms with d. Residues, ends and D or L forms follow the SMILES beside them. Abu(4-yl) = O=C([C@H](CC[*:3])N[*:1])[*:2]; X1 = O=C(CN(CCCO)[*:1])[*:2]
Tests used:
[1] = tested on: Mus musculus; experiment: Cognition enhancing effect in CD38 knock out Slc:ICR mouse sire model of autism spectrum disorder assessed as latency time to retrieve pups by sires at 0.3 mL, ip administered as single dose measured after 30 mins by parental retrieval test (reference value: 600 sec); format: functional
[2] = Plasma concentration in Slc:ICR mouse at 100 ng/g, iv measured immediately by LC-MS/MS analysis; format: ADME, organism-based; conditions: in vivo
How it was run: (§1)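 Male ICR mice (30 g) were given 100 ng/g i.v. via the tail vein. Blood was taken by cardiac puncture immediately and at 5, 15 and 30 min; CSF was taken at 30 min or 12 h. Plasma was deproteinized with acetonitrile/methanol 1:1 containing [13C6,15N]OT internal standard and analysed by LC-MS/MS (C8 column, SRM).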

[3] = tested on: Mus musculus; experiment: Cognition enhancing effect in CD38KOCC Slc:ICR mouse model of autism spectrum disorder assessed as increase in sucrose consumption over water at 100 ng/ml, ip administered as single dose measured after 24 hrs; format: functional, organism-based
[4] = Half life in Slc:ICR mouse plasma during fast phase at 100 ng/g, iv measured for 15 mins by LC-MS/MS analysis; format: ADME, organism-based; how it was run: as §1
[5] = tested on: Mus musculus; experiment: Antidepressant-like activity in CD38KOCC Slc:ICR mouse model of autism spectrum disorder assessed as immobility time at 100 ng/ml, ip administered as single dose for 30 mins prior to testing measured for last 4 mins of 6 mins test by tail suspension test (reference value: 74.2 +/- 2.9 sec); format: functional
[6] = tested on: Mus musculus; experiment: Cognition enhancing effect in CD38 knock out Slc:ICR mouse sire model of autism spectrum disorder assessed as decrease in latency time to retrieve pups by sires at 0.3 mL, ip administered as single dose measured after 6 hrs by parental retrieval test; format: functional, organism-based
[7] = Half life in Slc:ICR mouse plasma during slow phase at 100 ng/g, iv measured for 15 to 60 mins by LC-MS/MS analysis; format: ADME, organism-based; how it was run: as §1
[8] = tested on: Mus musculus; experiment: Antidepressant-like activity in CD38KOCC Slc:ICR mouse model of autism spectrum disorder assessed as decrease in immobility time at 100 ng/ml, ip administered as single dose for 24 hrs prior to testing measured for last 4 mins of 6 mins test by tail suspension test
[9] = Stability in mouse plasma assessed as parent compound remaining at 50 ng/ml measured after 2 hrs by LC-MS/MS analysis; format: ADME, cell-free; conditions: read-out: Stability
How it was run: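 Pooled mouse plasma spiked to a final 50 ng/mL was incubated at 37 °C for 1–120 min, quenched with acetonitrile/methanol 1:1 plus internal standard, and analysed by LC-MS/MS. Percent of the initial concentration was calculated; 85–115% was taken as acceptable.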

[10] = species: Homo sapiens; experiment: Selectivity ratio of EC50 for recombinant human V1a receptor expressed in HEK293 cells to EC50 for recombinant human OTR expressed in HEK293 cells; format: cell-based
How it was run: (§2)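 Agonist response measured in HEK-293 cells stably expressing human OTR, V1aR or V1bR, loaded with 1 µM fura-2/AM for 30 min at 37 °C, washed in HEPES-buffered saline pH 7.4. F340/F380 ratio read every 3 s for 5 min at 37 °C, normalized to baseline and to maximal OT (OTR) or AVP (V1aR, V1bR) response; EC50 taken from these curves. n = 3, 20 cells per dish.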

[11] = target: T1, Oxytocin receptor (Homo sapiens) (UniProt P30559); experiment: Displacement of [3H]OT from recombinant human OTR expressed in HEK293 cell membranes assessed as dissociation rate constant for [3H]OT binding
T1 sequence (whole entry): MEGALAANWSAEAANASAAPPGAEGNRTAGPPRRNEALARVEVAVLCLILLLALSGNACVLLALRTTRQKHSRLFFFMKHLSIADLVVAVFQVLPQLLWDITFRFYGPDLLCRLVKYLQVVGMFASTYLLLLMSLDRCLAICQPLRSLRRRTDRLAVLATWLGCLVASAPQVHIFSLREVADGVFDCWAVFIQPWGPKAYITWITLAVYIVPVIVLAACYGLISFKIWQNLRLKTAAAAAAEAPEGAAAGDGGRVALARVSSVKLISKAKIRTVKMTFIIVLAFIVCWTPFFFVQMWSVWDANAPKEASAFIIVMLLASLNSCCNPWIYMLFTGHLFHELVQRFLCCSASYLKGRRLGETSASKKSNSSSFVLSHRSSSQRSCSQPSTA
How it was run: (§3)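 Membranes from HEK-293 cells stably expressing human OTR (5 µg/well) in 50 mM Tris, 10 mM MgCl2, 0.1% BSA, pH 7.4. [3H]OT added at 200 pM, 500 pM and 1 nM; bound and free separated by rapid filtration at multiple time points to build association curves. Kon and Koff fitted; t1/2 from Koff = ln2/t1/2. Two experiments, each in duplicate.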

[12] = target: T1, Oxytocin receptor (Homo sapiens); experiment: Displacement of [3H]OT from recombinant human OTR expressed in HEK293 cell membranes assessed as association rate constant for [3H]OT binding; how it was run: as §3
[13] = tested on: Mus musculus; experiment: Cognition enhancing effect in CD38 knock out Slc:ICR mouse sire model of autism spectrum disorder assessed as latency time to retrieve pups by sires at 100 ng/ml, ip administered as single dose measured after 30 mins by parental retrieval test (reference value: 600 sec); format: functional
[14] = species: Homo sapiens; experiment: Selectivity ratio of EC50 for recombinant human V1b receptor expressed in HEK293 cells to EC50 for recombinant human OTR expressed in HEK293 cells; format: cell-based; how it was run: as §2
[15] = Drug level in Slc:ICR mouse cerebrospinal fluid at 100 ng/g, iv measured after 12 hrs by LC-MS/MS analysis; format: ADME, organism-based; conditions: in vivo, 12 h, BLD = below limit of detection; how it was run: as §1
[16] = target: T2, Oxytocin receptor (Homo sapiens, UniProt P30559); experiment: Displacement of [3H]OT from recombinant human OTR expressed in HEK293 cell membranes measured after 1 hr
T2 sequence (P30559 whole entry): T1 sequence (whole entry)

[17] = tested on: Mus musculus; experiment: Cognition enhancing effect in CD38 knock out Slc:ICR mouse sire model of autism spectrum disorder assessed as latency time to retrieve pups by sires at 100 ng/ml, ip administered as single dose measured after 24 hrs by parental retrieval test (reference value: 233 +/- 68 sec); format: functional
[18] = tested on: Mus musculus; experiment: Cognition enhancing effect in CD38KOCC Slc:ICR mouse model of autism spectrum disorder assessed as sucrose consumption over water at 100 ng/ml, ip administered as single dose measured after 24 hrs relative to control (reference value: 0.46 +/- 0.04); format: functional
[19] = Drug level in Slc:ICR mouse cerebrospinal fluid at 100 ng/g, iv measured after 30 mins by LC-MS/MS analysis; format: ADME, organism-based; conditions: in vivo, 0.5 h, BLD = below limit of detection; how it was run: as §1
[20] = target: T2, Oxytocin receptor; experiment: Agonist activity at recombinant human OTR expressed in HEK293 cells assessed as increase in intracellular calcium level measured at 3 secs interval for 5 mins by fura-2/AM dye based micro spectrofluorometric method; format: functional, cell-based
[21] = tested on: Mus musculus; experiment: Antidepressant-like activity in CD38KOCC Slc:ICR mouse model of autism spectrum disorder assessed as immobility time at 100 ng/ml, ip administered as single dose for 24 hrs prior to testing measured for last 4 mins of 6 mins test by tail suspension test (reference value: 56.5 +/- 18.8 sec)
[22] = target: T3, Vasopressin V1b receptor (Homo sapiens, UniProt P47901); experiment: Agonist activity at recombinant human V1b receptor expressed in HEK293 cells assessed as increase in intracellular calcium level measured at 3 secs interval for 5 mins by fura-2/AM dye based micro spectrofluorometric method; format: cell-based
T3 sequence (P47901 whole entry): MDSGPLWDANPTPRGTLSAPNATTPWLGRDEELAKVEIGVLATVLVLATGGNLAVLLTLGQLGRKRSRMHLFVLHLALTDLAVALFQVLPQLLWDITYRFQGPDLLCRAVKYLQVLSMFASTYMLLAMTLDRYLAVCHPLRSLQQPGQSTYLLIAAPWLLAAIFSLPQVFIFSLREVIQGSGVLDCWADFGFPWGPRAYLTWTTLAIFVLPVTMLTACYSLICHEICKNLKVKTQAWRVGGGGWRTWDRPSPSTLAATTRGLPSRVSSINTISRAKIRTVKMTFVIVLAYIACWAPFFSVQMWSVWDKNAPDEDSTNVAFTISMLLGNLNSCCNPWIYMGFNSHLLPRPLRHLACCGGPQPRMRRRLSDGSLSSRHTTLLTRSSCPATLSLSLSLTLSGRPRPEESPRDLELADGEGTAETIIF

[23] = target: Vasopressin V1a receptor (Homo sapiens, UniProt P37288); experiment: Agonist activity at recombinant human V1a receptor expressed in HEK293 cells assessed as increase in intracellular calcium level measured at 3 secs interval for 5 mins by fura-2/AM dye based micro spectrofluorometric method; format: cell-based
Sequence of Vasopressin V1a receptor (P37288 whole entry): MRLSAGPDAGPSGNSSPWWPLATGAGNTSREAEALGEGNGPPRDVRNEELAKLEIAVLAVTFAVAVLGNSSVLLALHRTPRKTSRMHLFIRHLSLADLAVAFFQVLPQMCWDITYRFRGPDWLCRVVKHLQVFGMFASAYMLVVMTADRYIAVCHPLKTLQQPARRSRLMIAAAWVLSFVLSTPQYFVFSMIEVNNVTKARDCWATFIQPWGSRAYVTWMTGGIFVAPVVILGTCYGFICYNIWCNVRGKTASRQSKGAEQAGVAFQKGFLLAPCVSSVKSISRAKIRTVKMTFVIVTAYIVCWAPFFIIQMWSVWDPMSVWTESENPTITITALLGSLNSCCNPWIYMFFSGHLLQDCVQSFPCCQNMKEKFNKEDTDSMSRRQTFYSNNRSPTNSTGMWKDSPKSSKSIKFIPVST

[24] = tested on: Mus musculus; experiment: Cognition enhancing effect in CD38 knock out Slc:ICR mouse sire model of autism spectrum disorder assessed as latency time to retrieve pups by sires at 100 ng/ml, ip administered as single dose measured after 12 hrs by parental retrieval test (reference value: 233 +/- 68 sec); format: functional
[25] = tested on: Mus musculus; experiment: Cognition enhancing effect in CD38 knock out Slc:ICR mouse sire model of autism spectrum disorder assessed as latency time to retrieve pups by sires at 100 ng/ml, ip administered as single dose measured after 5 hrs by parental retrieval test (reference value: 233 +/- 68 sec); format: functional
[26] = target: T1, Oxytocin receptor (Homo sapiens); experiment: Displacement of [3H]OT from recombinant human OTR expressed in HEK293 cell membranes assessed as dissociation half life for [3H]OT binding; how it was run: as §3
[27] = tested on: Mus musculus; experiment: Cognition enhancing effect in CD38KOCC Slc:ICR mouse model of autism spectrum disorder assessed as sucrose consumption over water at 100 ng/ml, ip administered as single dose measured after 60 mins relative to control (reference value: 0.46 +/- 0.04); format: functional

Row | Cp [2] [ng/mL] | half-life [4] [min] | half-life [7] [min] | remaining at 2 h, 50 ng/ml [9] [%] | pKi [16] | pEC50 [20] | pEC50 [22] | pEC50 [23] | SMILES | Time [5] [s] | Ratio EC50 [10] | Ratio EC50 [14] | other results
1 | 334 | 2.91 | 8.84 | 85 to 115 | – | – | – | – | CC[C@H](C)[C@@H]1NC(=O)[C@H](Cc2ccc(O)cc2)NC(=O)[C@@H](N)CSSC[C@@H](C(=O)N2CCC[C@H]2C(=O)N[C@@H](CC(C)C)C(=O)NCC(N)=O)NC(=O)[C@H](CC(N)=O)NC(=O)[C@H](CCC(N)=O)NC1=O [OXYTOCIN] | 171 | – | – | Time [1]: 240 s; Activity [3]: inactive; Activity [6]: inactive; Activity [8]: inactive
2 | 108 | 3.1 | 4.23 | 85 to 115 | 8.85 | 10.51 | < 8.00 | < 8.00 | CC[C@H](C)[C@@H]1NC(=O)[C@H](Cc2ccc(O)cc2)NC(=O)[C@@H](N)CSSC[C@@H](C(=O)N(CCCO)CC(=O)N[C@@H](CC(C)C)C(=O)NCC(N)=O)NC(=O)[C@H](CC(N)=O)NC(=O)[C@H](CCC(N)=O)NC1=O (H-CYIQNC[X1]LG-NH2; disulfide 1-6) | 151.83 | > 323 | > 322 | K [11]: 0.0175 min⁻¹; K [12]: 7.47 ×10⁶ /M/min; Time [13]: 346 s; Drug uptake [15]: Bld; Time [17]: 100 s; Ratio [18]: 0.67; Drug uptake [19]: Bld; Time [21]: 157.3 s; Time [24]: 386 s; Time [25]: 293 s; T1/2 [26]: 36.6 min; Ratio [27]: 0.72
3 | – | – | – | – | 8.52 | 9.82 | < 8.00 | < 8.00 | CC[C@H](C)[C@@H]1NC(=O)[C@H](Cc2ccc(O)cc2)NC(=O)[C@@H](N)CCSC[C@@H](C(=O)N(CCCO)CC(=O)N[C@@H](CC(C)C)C(=O)NCC(N)=O)NC(=O)[C@H](CC(N)=O)NC(=O)[C@H](CCC(N)=O)NC1=O (H-[Abu(4-yl)]YIQNC[X1]LG-NH2; thioether 1-6) | – | > 66.6 | > 66.6 | –

Reference: ChEMBL document CHEMBL4390679 (J Med Chem, 2019)
